# Test results taken from PubChem BioAssay AID624466 (The Scripps Research Institute Molecular Screening Center, 2012).
# The whole screen tested about 360,000 compounds, of which about 5,400 (1.5%) were called active.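 Rule for the calls: active = inhibition above a per-plate cutoff, the mean inhibition of test compounds on that plate plus 3 SD (cut at about 49% in these data); inactive = the rest.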 For the sample, actives were picked, then their nearest neighbours and some compounds at random.
# Molecular target: Trace amine-associated receptor 1 (Homo sapiens) (UniProt Q96RJ0)
# Test: human TAAR1 antagonists, primary screen, Fluo-8 calcium fluorescence, CHO RD-HGA16 cells (AID 624466);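 note: 0% = DMSO plus EC80 beta-PEA response and 100% = DMSO alone without agonist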
# Details: CHO RD-HGA16 TAAR1, Fluo-8 calcium fluorescence, antagonist; at 3 µM; stronger effect = higher value
# Outline: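 Assay system: RD-HGA16 CHO cells with stable hTAAR1 and Gα16 / Reagent: EC80 β-phenethylamine stimulus / Doses: 3 µM, single point / Timing: dye loading 75 min at 37 °C, then 30 min room temperature / Measured by: Fluo-8 intracellular calcium dye fluorescence, real-time kinetic reads / Controls: vehicle wells and EC80 agonist wells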
# Sequence of Trace amine-associated receptor 1 (Homo sapiens) (Q96RJ0 whole entry, looked up): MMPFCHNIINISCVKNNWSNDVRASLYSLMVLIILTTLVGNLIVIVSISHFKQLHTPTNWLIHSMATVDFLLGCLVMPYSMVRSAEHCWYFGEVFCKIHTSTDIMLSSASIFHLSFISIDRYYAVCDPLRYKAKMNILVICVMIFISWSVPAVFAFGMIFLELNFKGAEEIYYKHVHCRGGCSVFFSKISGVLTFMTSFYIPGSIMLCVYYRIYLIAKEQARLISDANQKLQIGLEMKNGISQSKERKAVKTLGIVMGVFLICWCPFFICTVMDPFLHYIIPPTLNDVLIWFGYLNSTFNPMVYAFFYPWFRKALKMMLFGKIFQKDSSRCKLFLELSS
row,Compound,inhibition
1,CCOc1ccc(Nc2nc(Cl)nc(N3CCN(c4ccc(OC)cc4)CC3)n2)cc1,56.5% (active)
2,COc1ccc(-c2ccc(CN3C(CC(C)C)C(=O)N(Cc4cn(CC5CCCCC5)nn4)CCS3(=O)=O)cc2)cn1 (centres undefined),-9.27% (inactive)
3,CCCn1nc(NS(=O)(=O)c2ccc(F)cc2)c2cc3ccccc3nc21,9.03% (inactive)
4,CC(C)(C)SCCNC(=O)c1cccc([N+](=O)[O-])c1,-20.6% (inactive)
5,CCn1cc(CCC(=O)NCc2ccc(F)cc2)c2ccccc21,8.18% (inactive)
6,C[C@H](O)[C@@H]1C(=O)N2CCc3c([nH]c4c(-c5ccc6c(c5)OCO6)cccc34)[C@@H]2C[C@@H]1N(C)C(=O)c1ccco1,60.8% (active)
7,Cc1ccc(NC(=O)COC(=O)CNC(=O)c2ccc(Cl)cc2Cl)cc1S(=O)(=O)N1CCOCC1,-20.3% (inactive)
8,CCCc1cc(C(=O)Nc2ccc(Cl)cn2)cs1,-47.4% (inactive)
9,CCS(=O)(=O)c1ccc(-c2cccc(NC(=O)c3ccc(Br)o3)c2)nn1,13.4% (inactive)
10,CN(CC(=O)NCc1ccc(Cl)cc1)S(=O)(=O)c1cccs1,-2.12% (inactive)
11,Cc1ccccc1CN1C(=O)CSCC1(C)C(=O)Nc1c(C)cccc1C (centres undefined),-0.37% (inactive)
12,COc1ccc(C(=O)Nc2ccccc2C(=O)N/N=C/c2ccc(O)c(OC)c2)cc1,62.8% (active)
13,CC(C)[C@@H](C)/C=C/[C@@H](C)[C@H]1CC[C@@H]2[C@]1(C)CCC1[C@]23C=C[C@]2(C[C@@H](O)CC[C@]12C)N(c1ccc([N+](=O)[O-])cn1)O3 (some centres undefined),-12% (inactive)
14,CCN(CC(=O)Nc1c(F)cccc1F)C(=O)Cc1cccs1,-22.6% (inactive)
15,CN(C)S(=O)(=O)c1cccc(NC(=O)COC(=O)c2cc(=O)[nH]c(=O)[nH]2)c1,-12.5% (inactive)
16,Cc1cc(C)n2c(Nc3c(C)cccc3C)c(CCc3ccccc3)nc2n1,5.85% (inactive)
17,O=C(NCCCc1ccccc1)C(=O)c1c[nH]c2ccccc12,-6.38% (inactive)
18,CO[C@@H]1CN(C)C(=O)c2cc(NC(=O)Nc3cc(F)ccc3F)ccc2OC[C@H](C)N(C(=O)c2ccccn2)C[C@@H]1C,-23.9% (inactive)
19,O=C(NC1CCCCC1)C(c1cc2ccccc2o1)n1c(=O)c(-c2ccco2)nc2ccccc21 (centres undefined),-22.4% (inactive)
20,O=C(C(=O)N1CCC(CNC(=O)c2cccnc2Cl)CC1)c1cccs1,-12.2% (inactive)
21,CCOc1ncccc1C(=O)OCC(=O)c1c[nH]c2ccccc12,42% (inactive)
22,O=C(NCc1ccccc1)[C@@H]1CCCN1C(=O)[C@H]1CCCN1C(=O)c1cccc(Cl)c1,-3.29% (inactive)
23,Cc1c(C(=O)NCc2ccc(C#N)cc2)sc(=O)n1Cc1ccc(C(=O)N(C)C)cc1,0.09% (inactive)
24,CC(C)C(=O)Nc1ccc2c3c(cccc13)CC2,-5.92% (inactive)
25,CCC(=O)Oc1cccc(C(=O)Nc2ccc(-c3nnc(-c4ccco4)o3)cc2)c1,63.3% (active)
26,O=C(COC(=O)c1ccc(S(=O)(=O)N2CCc3ccccc3C2)cc1)NC(=O)NCc1ccco1,0.28% (inactive)
27,CN(CC(=O)O)S(=O)(=O)c1ccc2oc3ccccc3c2c1,-5.94% (inactive)

row,Compound,inhibition
1,CC(C)N(Cc1ccccc1)C(=O)COC(=O)c1cnccn1,-3.08% (inactive)
2,O=C(Oc1ccc(-c2nnco2)cc1)c1ccc(F)c(S(=O)(=O)N2CCOCC2)c1,84.1% (active)
3,COCCn1c(=NC(=O)c2ccccc2[N+](=O)[O-])sc2cc(S(C)(=O)=O)ccc21,-0.74% (inactive)
4,CCOC(=O)C(C)N(c1ccccc1Cl)S(C)(=O)=O (centres undefined),-3.03% (inactive)
5,Cc1cc(C)c2cc(C#N)c(N3CCNCC3)nc2c1,76.6% (active)
6,CCC(=O)Nc1c(S(=O)(=O)c2ccccc2)c2nc3ccccc3nc2n1Cc1ccccc1,-31.1% (inactive)
7,Oc1ccc(/C=N/Nc2nc(-c3ccccc3F)nc3ccccc23)c(O)c1,82.1% (active)
8,COC(=O)[C@@]12C[C@@H](CC(=O)NCCCCc3ccccc3)C(=O)N(CCc3ccc(OC)c(OC)c3)C1=CCC(C)(C)C2,22.4% (inactive)
9,COc1cc(NC(=O)C2=CC(c3ccco3)=NS(=O)(=O)N2C)cc(OC)c1OC,-8.05% (inactive)
10,COc1cccc(C(=O)NCCS(=O)(=O)NCC2CCCO2)c1 (centres undefined),4.1% (inactive)
11,O=C(NC1CC1)C1=C[C@H](c2c[nH]c3ccccc23)C[C@H](OCc2ccc(CO)cc2)O1,-9.17% (inactive)
12,COc1ccc(-c2ccc(CCC(=O)O)n2-c2ccc(O)cc2)cc1,-5.35% (inactive)
13,COc1ccc2[nH]c(C(=O)Nc3ccccc3Cl)cc2c1,-23.7% (inactive)
14,CCC(c1nnnn1Cc1ccco1)N(Cc1cc2cc(OC)ccc2[nH]c1=O)C1CCCCC1 (centres undefined),-35.8% (inactive)
15,C[C@H](NC(=O)c1nc[nH]c1C(=O)NCC(=O)OC(C)(C)C)C(=O)OCc1ccccc1,60.9% (active)
16,O=C(O)C1C2C=CC(O2)C1C(=O)NCCc1cccc(Cl)c1 (centres undefined),70.5% (active)
17,Cc1ccc(CNC(=O)c2ccccc2CCc2ccccc2)cc1,49.7% (active)
18,COC(=O)C1=C(C)N(Cc2ccccc2C(F)(F)F)C(=NCc2ccc(OC)cc2)NC1c1cccc(C(F)(F)F)c1 (centres undefined),4.48% (inactive)
19,CSc1ccc(S(=O)(=O)N2CCC(C(=O)NCc3ccncc3)CC2)cc1,-9.01% (inactive)
20,S=C(Nc1ccc(Br)cc1Cl)NC1CCN(Cc2ccccc2)CC1,0.09% (inactive)
21,CCOC(=O)C1C(c2ccc(O)cc2)NC(=O)NC1(O)C(F)(F)F (centres undefined),-14.2% (inactive)
22,O=C(NCCc1c[nH]c2ccccc12)C1CCN(Cc2ccc(Br)cc2)CC1,2.79% (inactive)
23,Cc1nc(NC(=O)C(C)(C)C)sc1[N+](=O)[O-],-6.34% (inactive)
24,CCc1ccc(NC(=O)C(=O)N/N=C(\C)CC(=O)NCCOC)cc1,-6% (inactive)
25,CCOC(=O)CCCNC(=O)COC(=O)c1cc(Br)c(Br)s1,-4.99% (inactive)
26,Cc1ccc(Cc2c(-c3ccc(Cl)cc3)nc3c4ccccc4ccn23)cc1,-7.64% (inactive)
27,O=S1(=O)CCO[C@H]2Cc3ccccc3[C@H]2N1Cc1ccccc1,9.98% (inactive)
